Values after ≈ are worked out from the molar mass of the structure shown.

One assay deals with SW-620. In words: Cytotoxicity against human SW620 cells after 72 hrs by MTT assay. Type of assay: functional, cell-based. The conditions noted are these: SW-620, 72 h. The gist of the method:
(§1)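 Cells harvested from 70–80% confluent cultures by trypsin/EDTA and seeded at 5000 cells/well in DMEM for 24 h. Compounds were dissolved in DMSO and diluted in medium to 0.5–20, with final DMSO below 1%. After 72 h at CO2, MTT was added for 3 h at 37 °C. Medium was replaced with DMSO and OD read at 540 nm. IC50 ± SD, three independent experiments.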
Consider `C=C(C)[C@@H]1CC[C@]2(C(=O)NCC(=O)O)CC[C@]3(C)[C@H](CC[C@@H]4[C@@]5(C)Cc6c([nH]c7ccc(Cl)cc67)C(C)(C)[C@@H]5CC[C@]43C)[C@@H]12`, for which the IC50 was found to be 10.4 µg/mL (≈ 16.8 µM).
Still for that read-out and setting: the value for `C=C(C)[C@@H]1CC[C@]2(C(=O)O)CC[C@]3(C)[C@H](CC[C@@H]4[C@@]5(C)Cc6c([nH]c7ccc(F)cc67)C(C)(C)[C@@H]5CC[C@]43C)[C@@H]12` was 9.16 µg/mL (≈ 16.8 µM); that for `CC(C)[C@@H]1CC[C@]2(C(=O)O)CC[C@]3(C)[C@H](CC[C@@H]4[C@@]5(C)Cc6c([nH]c7ccc(F)cc67)C(C)(C)[C@@H]5CC[C@]43C)[C@@H]12` was 7.28 µg/mL (≈ 13.3 µM).
The same measure, in the same setting: the figure for `C=C(C)[C@@H]1CC[C@]2(C(=O)O)CC[C@]3(C)[C@H](CC[C@@H]4[C@@]5(C)Cc6c([nH]c7ccccc67)C(C)(C)[C@@H]5CC[C@]43C)[C@@H]12` is 5.15 µg/mL (≈ 9.76 µM).

The subject of a further assay is K562. In words: Cytotoxicity against human K-562 cells after 72 hrs by MTT assay. Type of assay: functional, cell-based. The conditions noted are these: K562, 72 h.
With `C=C(C)[C@@H]1CC[C@]2(C(=O)NCC(=O)O)CC[C@]3(C)[C@H](CC[C@@H]4[C@@]5(C)Cc6c([nH]c7ccc(Cl)cc67)C(C)(C)[C@@H]5CC[C@]43C)[C@@H]12`, the IC50 was > 20 µg/mL.
On the same count and under the same terms, the value for `C=C(C)[C@@H]1CC[C@]2(C(=O)O)CC[C@]3(C)[C@H](CC[C@@H]4[C@@]5(C)Cc6c([nH]c7ccc(F)cc67)C(C)(C)[C@@H]5CC[C@]43C)[C@@H]12` was 10.9 µg/mL (≈ 20.1 µM).
Consider `CC(C)[C@@H]1CC[C@]2(C(=O)O)CC[C@]3(C)[C@H](CC[C@@H]4[C@@]5(C)Cc6c([nH]c7ccc(F)cc67)C(C)(C)[C@@H]5CC[C@]43C)[C@@H]12`, for which the IC50 was 14 µg/mL (≈ 25.6 µM).
On the same count and under the same terms, the figure for `C=C(C)[C@@H]1CC[C@]2(C(=O)O)CC[C@]3(C)[C@H](CC[C@@H]4[C@@]5(C)Cc6c([nH]c7ccccc67)C(C)(C)[C@@H]5CC[C@]43C)[C@@H]12` is 10 µg/mL (≈ 19 µM).

For another assay, the system named is PA-1. In words: Cytotoxicity against human PA-1 cells after 72 hrs by MTT assay. In kind it is functional, cell-based. The conditions noted are these: PA-1, 72 h. The gist of the method: as §1
For `C=C(C)[C@@H]1CC[C@]2(C(=O)NCC(=O)O)CC[C@]3(C)[C@H](CC[C@@H]4[C@@]5(C)Cc6c([nH]c7ccc(Cl)cc67)C(C)(C)[C@@H]5CC[C@]43C)[C@@H]12`, the IC50 came to 6.66 µg/mL (≈ 10.8 µM).
For `C=C(C)[C@@H]1CC[C@]2(C(=O)O)CC[C@]3(C)[C@H](CC[C@@H]4[C@@]5(C)Cc6c([nH]c7ccc(F)cc67)C(C)(C)[C@@H]5CC[C@]43C)[C@@H]12`, the IC50 was > 20 µg/mL.
On the same count and under the same terms, the figure for `CC(C)[C@@H]1CC[C@]2(C(=O)O)CC[C@]3(C)[C@H](CC[C@@H]4[C@@]5(C)Cc6c([nH]c7ccc(F)cc67)C(C)(C)[C@@H]5CC[C@]43C)[C@@H]12` is > 20 µg/mL; for `C=C(C)[C@@H]1CC[C@]2(C(=O)O)CC[C@]3(C)[C@H](CC[C@@H]4[C@@]5(C)Cc6c([nH]c7ccccc67)C(C)(C)[C@@H]5CC[C@]43C)[C@@H]12` it is 6.01 µg/mL (≈ 11.4 µM).

Another assay deals with DU-145. In words: Cytotoxicity against human DU145 cells after 72 hrs by MTT assay. As to conditions: DU-145, 72 h. Type of assay: functional, cell-based. The gist of the method:
as §1
Compound `C=C(C)[C@@H]1CC[C@]2(C(=O)NCC(=O)O)CC[C@]3(C)[C@H](CC[C@@H]4[C@@]5(C)Cc6c([nH]c7ccc(Cl)cc67)C(C)(C)[C@@H]5CC[C@]43C)[C@@H]12` returned an IC50 of 10.3 µg/mL (≈ 16.7 µM).
On the same count and under the same terms, the figure for `C=C(C)[C@@H]1CC[C@]2(C(=O)O)CC[C@]3(C)[C@H](CC[C@@H]4[C@@]5(C)Cc6c([nH]c7ccc(F)cc67)C(C)(C)[C@@H]5CC[C@]43C)[C@@H]12` is > 20 µg/mL; for `CC(C)[C@@H]1CC[C@]2(C(=O)O)CC[C@]3(C)[C@H](CC[C@@H]4[C@@]5(C)Cc6c([nH]c7ccc(F)cc67)C(C)(C)[C@@H]5CC[C@]43C)[C@@H]12` it is > 20 µg/mL.
On the same count and under the same terms, the value for `C=C(C)[C@@H]1CC[C@]2(C(=O)O)CC[C@]3(C)[C@H](CC[C@@H]4[C@@]5(C)Cc6c([nH]c7ccccc67)C(C)(C)[C@@H]5CC[C@]43C)[C@@H]12` was 8.86 µg/mL (≈ 16.8 µM).

Another assay has as its system A549. In words: Cytotoxicity against human A549 cells after 72 hrs by MTT assay. Type of assay: functional, cell-based. The conditions noted are these: A549, 72 h. The gist of the method: as §1
For `C=C(C)[C@@H]1CC[C@]2(C(=O)NCC(=O)O)CC[C@]3(C)[C@H](CC[C@@H]4[C@@]5(C)Cc6c([nH]c7ccc(Cl)cc67)C(C)(C)[C@@H]5CC[C@]43C)[C@@H]12`, the IC50 amounted to 12.4 µg/mL (≈ 20 µM).
Still for that read-out and setting: the figure for `C=C(C)[C@@H]1CC[C@]2(C(=O)O)CC[C@]3(C)[C@H](CC[C@@H]4[C@@]5(C)Cc6c([nH]c7ccc(F)cc67)C(C)(C)[C@@H]5CC[C@]43C)[C@@H]12` is 17.8 µg/mL (≈ 32.6 µM).
The same measure, in the same setting: the figure for `CC(C)[C@@H]1CC[C@]2(C(=O)O)CC[C@]3(C)[C@H](CC[C@@H]4[C@@]5(C)Cc6c([nH]c7ccc(F)cc67)C(C)(C)[C@@H]5CC[C@]43C)[C@@H]12` is 8.89 µg/mL (≈ 16.2 µM).
Still for that read-out and setting: the figure for `C=C(C)[C@@H]1CC[C@]2(C(=O)O)CC[C@]3(C)[C@H](CC[C@@H]4[C@@]5(C)Cc6c([nH]c7ccccc67)C(C)(C)[C@@H]5CC[C@]43C)[C@@H]12` is 7.6 µg/mL (≈ 14.4 µM).

The next assay concerns MIA PaCa-2. Briefly: Cytotoxicity against human MIA PaCa2 cells after 72 hrs by MTT assay. Type of assay: functional, cell-based. The conditions noted are these: MIA PaCa-2, 72 h. The gist of the method:
as §1
`C=C(C)[C@@H]1CC[C@]2(C(=O)NCC(=O)O)CC[C@]3(C)[C@H](CC[C@@H]4[C@@]5(C)Cc6c([nH]c7ccc(Cl)cc67)C(C)(C)[C@@H]5CC[C@]43C)[C@@H]12` yielded an IC50 of 10.7 µg/mL (≈ 17.3 µM).
`C=C(C)[C@@H]1CC[C@]2(C(=O)O)CC[C@]3(C)[C@H](CC[C@@H]4[C@@]5(C)Cc6c([nH]c7ccc(F)cc67)C(C)(C)[C@@H]5CC[C@]43C)[C@@H]12` yielded an IC50 of 17.4 µg/mL (≈ 31.9 µM). Compared with the last compound, the IC50 is about 1.6-fold higher.
In turn, `CC(C)[C@@H]1CC[C@]2(C(=O)O)CC[C@]3(C)[C@H](CC[C@@H]4[C@@]5(C)Cc6c([nH]c7ccc(F)cc67)C(C)(C)[C@@H]5CC[C@]43C)[C@@H]12` registered an IC50 of 8.4 µg/mL (≈ 15.3 µM).
Same read-out and setting: the value for `C=C(C)[C@@H]1CC[C@]2(C(=O)O)CC[C@]3(C)[C@H](CC[C@@H]4[C@@]5(C)Cc6c([nH]c7ccccc67)C(C)(C)[C@@H]5CC[C@]43C)[C@@H]12` was 6.7 µg/mL (≈ 12.7 µM).

Another assay has as its system HBL-100. In words: Cytotoxicity against human HBL100 cells after 72 hrs by MTT assay. Type of assay: functional, cell-based. As to conditions: HBL-100, 72 h. The gist of the method: as §1
Regarding `C=C(C)[C@@H]1CC[C@]2(C(=O)NCC(=O)O)CC[C@]3(C)[C@H](CC[C@@H]4[C@@]5(C)Cc6c([nH]c7ccc(Cl)cc67)C(C)(C)[C@@H]5CC[C@]43C)[C@@H]12`, the IC50 was 16.5 µg/mL (≈ 26.6 µM).
Still for that read-out and setting: the figure for `C=C(C)[C@@H]1CC[C@]2(C(=O)O)CC[C@]3(C)[C@H](CC[C@@H]4[C@@]5(C)Cc6c([nH]c7ccc(F)cc67)C(C)(C)[C@@H]5CC[C@]43C)[C@@H]12` is > 20 µg/mL; for `CC(C)[C@@H]1CC[C@]2(C(=O)O)CC[C@]3(C)[C@H](CC[C@@H]4[C@@]5(C)Cc6c([nH]c7ccc(F)cc67)C(C)(C)[C@@H]5CC[C@]43C)[C@@H]12` it is > 20 µg/mL.
On the same count and under the same terms, the figure for `C=C(C)[C@@H]1CC[C@]2(C(=O)O)CC[C@]3(C)[C@H](CC[C@@H]4[C@@]5(C)Cc6c([nH]c7ccccc67)C(C)(C)[C@@H]5CC[C@]43C)[C@@H]12` is 10.3 µg/mL (≈ 19.5 µM).

The test system of the next assay is NIH3T3. In words: Cytotoxicity against mouse NIH3T3 cells after 72 hrs by MTT assay. The conditions noted are these: NIH3T3, 72 h. In kind it is cell-based. The gist of the method: as §1
`C=C(C)[C@@H]1CC[C@]2(C(=O)NCC(=O)O)CC[C@]3(C)[C@H](CC[C@@H]4[C@@]5(C)Cc6c([nH]c7ccc(Cl)cc67)C(C)(C)[C@@H]5CC[C@]43C)[C@@H]12` came in with an IC50 of 11.2 µg/mL (≈ 18.1 µM).
As for `C=C(C)[C@@H]1CC[C@]2(C(=O)O)CC[C@]3(C)[C@H](CC[C@@H]4[C@@]5(C)Cc6c([nH]c7ccc(F)cc67)C(C)(C)[C@@H]5CC[C@]43C)[C@@H]12`, the IC50 was > 20 µg/mL.
As for `CC(C)[C@@H]1CC[C@]2(C(=O)O)CC[C@]3(C)[C@H](CC[C@@H]4[C@@]5(C)Cc6c([nH]c7ccc(F)cc67)C(C)(C)[C@@H]5CC[C@]43C)[C@@H]12`, inhibition was half-maximal at 14.6 µg/mL (≈ 26.6 µM) (IC50).
On the same count and under the same terms, the figure for `C=C(C)[C@@H]1CC[C@]2(C(=O)O)CC[C@]3(C)[C@H](CC[C@@H]4[C@@]5(C)Cc6c([nH]c7ccccc67)C(C)(C)[C@@H]5CC[C@]43C)[C@@H]12` is 6.9 µg/mL (≈ 13.1 µM).

For the origin of these results see ChEMBL document CHEMBL1144169, “Synthesis and cytotoxic activity of heterocyclic ring-substituted betulinic acid derivatives” (Bioorg Med Chem Lett, 2008).
